Published values of several laboratories.
Compare with care: the assays were run in different laboratories. pIC50: −log10 of the molar value.
Effect on: cell growth or viability

| SMILES | cell line | method | concentration | time | measurement | result |
| --- | --- | --- | --- | --- | --- | --- |
| COC(=O)c1[nH]cc(-c2c[nH]c3ccc(Cl)cc23)c1-c1c[nH]c2ccc(Cl)cc12 | RAW264.7 | resazurin | – | 72 h | CC50 | > 10 µM |
| O=S(=O)(NNc1nnc(Cl)c2ccccc12)c1ccc(F)cc1 | Vero | MTT | 500 µg/mL | – | viability | 4.75% |
| O=C1CCN(C(=O)Nc2ccc(F)c(Cl)c2)CN1Cc1ccc(F)cc1F | AML12HBV10 | MTT | – | 48 h | CC50 | > 50 µM |
| COc1ccc2c(Cc3ccccc3F)c3n(c(=O)c2c1OC)CCc1cc2c(cc1-3)OCO2 | L929 | CCK-8 | – | 24 h | pIC50 | 4.58 |
| COc1ccc(S(=O)(=O)ON=C2C=C(C)C(=O)C(C)=C2)cc1 | MDA-MB-436 | – | – | – | CC50 | 2.85 µM |
| Fc1ccc(NCc2ccc(Oc3ccccn3)cc2)cc1 | Vero | MTT | – | 72 h | CC50 | > 300 µM |
| C=C1CC[C@H]2C(C)=CC[C@H]3C(=C)C(=O)O[C@@H]3[C@@H]12 | CHO-K1 | MTT | – | 72 h | CC50 | 7.3 µM |
| Cn1cnc2c1c(=O)n(CC(=O)Nc1c(Cl)cccc1Cl)c(=O)n2C | Vero | MTT | 250 µg/mL | – | viability | 70.7% |
| CCNc1nc(Nc2ccc(F)c(Cl)c2)c2ccccc2n1 | Vero | MTT | 125 µg/mL | – | viability | 52.9% |
